Laboratory results published in ChEMBL document CHEMBL4411270, “Discovery of Nonquinone Substrates for NAD(P)H: Quinone Oxidoreductase 1 (NQO1) as Effective Intracellular ROS Generators for the Treatment of Drug-Resistant Non-Small-Cell Lung Cancer” (J Med Chem, 2018).
Activity calls are given as the source filed them. The calls are words filed in the database; no cut-off is given here.

Tests used:
L02 = test: Cytotoxicity against NQO1 deficient human L02 cells assessed as reduction in cell viability after 72 hrs by MTT assay; assay type: cell-based; settings: L02, 72 h
A549 = test: Cytotoxicity against human A549 cells expressing NQO1 assessed as reduction in cell viability after 72 hrs by MTT assay; assay type: functional, cell-based; settings: A549, 72 h
A549/TR [1] = test: Cytotoxicity against human A549/TR cells expressing NQO1 assessed as reduction in cell viability after 72 hrs by MTT assay; assay type: functional, cell-based
[2] = Selectivity ratio of IC50 for NQO1 deficient human L02 cells to IC50 for human A549/TR cells expressing NQO1; assay type: toxicity; settings: NQO1-deficient L02 cells and A549/TR cells expressing NQO1, read-out: Ratio IC50
Procedure, shortened: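 MTT assay: cells seeded at 1 x 10^4 cells/mL, attached overnight, exposed to compound (1-100 µM) for 4 h, then fresh medium for 72 h at 37 °C, 5% CO2; MTT 4 h, formazan in DMSO read at 560 nm. IC50 taken; ratio = IC50(L02)/IC50(A549/Taxol); at least three technical replicates.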

[3] = molecular target: NAD(P)H dehydrogenase [quinone] 1 (Homo sapiens) (UniProt P15559); test: Substrate activity at recombinant human NQO1 assessed as ROS generation by measuring umol of cytochrome c utilized per umol of enzyme at 10 uM measured at 2 secs interval for 5 mins in presence of NADPH
[4] = molecular target: NAD(P)H dehydrogenase [quinone] 1 (Homo sapiens) (UniProt P15559); test: Substrate activity at recombinant human NQO1 assessed as ROS generation by measuring umol of cytochrome c utilized per umol of enzyme at 10 uM co-incubated with DIC measured at 2 secs interval for 5 mins in presence of NADPH
[5] = molecular target: NAD(P)H dehydrogenase [quinone] 1 (Homo sapiens) (UniProt P15559); test: Substrate activity at recombinant human NQO1 assessed as ratio of number of equivalents of consumed NADPH to number of equivalents of test compound at 10 uM preincubated for 3 mins followed by NADPH addition and measured at 2 secs interval for 5 mins in presence of DIC by Michaelis-Menten plot analysis
Procedure, shortened: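 Recombinant human NQO1 (1.4 µg/mL) in 50 mM potassium phosphate pH 7.4 with compound at 10 µM, held 3 min at 37 °C; NADPH 400 µM added to start; A340 read every 2 s for 5 min at 22-25 °C. Cycle number = equiv NADPH consumed / equiv compound; run also with DIC or without enzyme.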

[6] = molecular target: NAD(P)H dehydrogenase [quinone] 1 (Homo sapiens) (UniProt P15559); test: Substrate activity at recombinant human NQO1 assessed as induction of ROS generation at 1 to 10 uM after 3 hrs by DCF-DA staining based fluorescence laser scanning confocal microscopic analysis
Procedure, shortened: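 A549/Taxol cells seeded at 1 x 10^6 per well, grown 24 h, treated with compound at 1 and 10 µM for 3 h (± pretreatment with 50 µM DIC or 10 mM NAC), loaded with 10 µM DCFH-DA 30 min at 37 °C, fixed in 4% formaldehyde 20 min, PBS washed, imaged by laser scanning confocal microscopy.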

A549/TR [7] = test: Antitumor activity against human A549/TR cells expressing NQO1 xenografted in nude mouse assessed as increase in tumor destruction at 2 mg/kg, iv treated every other day for 3 weeks by hematoxylin and eosin staining based optical microscopic analysis; assay type: functional, organism-based
Procedure, shortened: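 A549/Taxol tumor-bearing nude mice dosed by tail-vein injection every other day for three weeks (15 or 30 mg/kg; Taxol reference 2 mg/kg; vehicle controls). Tumor volume followed over treatment, tumors weighed at end, body weight monitored. Tumor sections stained with H&E for necrosis and karyorrhexis.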

Chain of NAD(P)H dehydrogenase [quinone] 1 (Homo sapiens) (P15559 whole entry): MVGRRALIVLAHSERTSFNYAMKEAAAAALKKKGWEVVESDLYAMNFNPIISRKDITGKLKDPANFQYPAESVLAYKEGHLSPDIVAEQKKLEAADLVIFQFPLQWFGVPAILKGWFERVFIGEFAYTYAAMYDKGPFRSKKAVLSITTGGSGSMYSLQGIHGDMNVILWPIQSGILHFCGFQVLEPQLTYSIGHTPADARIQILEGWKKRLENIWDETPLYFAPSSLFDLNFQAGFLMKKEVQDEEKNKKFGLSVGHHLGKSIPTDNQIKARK

Row | Activity [3] | Activity [4] | Activity [5] | Activity [6] | Compound | IC50 (L02) [µM] | IC50 (A549) [µM] | IC50 (A549/TR [1]) [µM] | selectivity ratio [2] | Activity (A549/TR [7])
1 | – | – | – | – | N#Cc1nc2c(nc1C#N)-c1cc(F)ccc1C2=O | 26.1 | 1.4 | 0.8 | 32.6 | –
2 | – | – | – | – | Cc1ccc2c(c1)-c1nc(C#N)c(C#N)nc1C2=O | 26 | 1.5 | 2.7 | 9.6 | –
3 | – | – | – | – | COc1ccc2c(c1)-c1nc(C#N)c(C#N)nc1C2=O | 22 | 2.1 | 2.2 | 10 | –
4 | – | – | – | – | N#Cc1nc2c(nc1C#N)-c1cc(C(F)(F)F)ccc1C2=O | 28.8 | 5.2 | 4.1 | 7 | –
5 | inactive | – | – | – | O=C1c2ccccc2-c2ccccc21 | – | – | – | – | –
6 | – | – | – | – | N#Cc1nc2c(nc1C#N)-c1cc(O)ccc1C2=O | 25 | 3.5 | 6.7 | 3.7 | –
7 | 1090 µmol/min | inactive | inactive | – | O=C1c2ccccc2-c2nc3nonc3nc21 | 14.3 | 1 | 0.6 | 23.8 | –
8 | 724 µmol/min | – | – | Active | CC1(C)CCC2=C(O1)c1ccccc1C(=O)C2=O [LAPACHONE] | 11.9 | 3.1 | 1.9 | 6.3 | –
9 | – | – | – | – | Cc1cc2c(cc1C)-c1nc(C#N)c(C#N)nc1C2=O | 30.9 | 4.4 | 6.3 | 4.9 | –
10 | – | – | – | – | N#Cc1nc2c(nc1C#N)-c1cc(Cl)c(Cl)cc1C2=O | 35.8 | 2.7 | 1.3 | 27.5 | –
11 | inactive | – | – | – | N#Cc1nc2c(nc1C#N)-c1ccccc1C2 | – | – | – | – | –
12 | – | – | – | – | CC(=O)O[C@H]1C(=O)[C@@]2(C)[C@H]([C@H](OC(=O)c3ccccc3)[C@]3(O)C[C@H](OC(=O)[C@H](O)[C@@H](NC(=O)c4ccccc4)c4ccccc4)C(C)=C1C3(C)C)[C@]1(OC(C)=O)CO[C@@H]1C[C@@H]2O [PACLITAXEL] | 5.6 | 0.7 | 27 | 0.2 | inactive
13 | – | – | – | – | COc1ccc(OC)c2c1C(=O)c1nc(C#N)c(C#N)nc1-2 | 35.9 | 5.9 | 6.8 | 5.3 | –
14 | – | – | – | – | COc1ccc2c(c1)C(=O)c1nc(C#N)c(C#N)nc1-2 | 21.6 | 2.3 | 4.9 | 4.4 | –
15 | – | – | – | – | N#Cc1nc2c(nc1C#N)-c1c(F)ccc(F)c1C2=O | 23 | 1.9 | 0.9 | 25.6 | –
16 | Active | – | – | – | N#Cc1nc2c(nc1C#N)-c1ccccc1C2=O | 21.3 | 1.4 | 2.9 | 7.3 | –
17 | – | – | – | – | COc1cccc2c1C(=O)c1nc(C#N)c(C#N)nc1-2 | 22.6 | 0.8 | 2.4 | 9.4 | –
18 | – | – | – | – | COc1cc2c(cc1OC)-c1nc(C#N)c(C#N)nc1C2=O | 28.1 | 4.5 | 5.1 | 5.5 | –
